Data from ChEMBL document CHEMBL1137333, “Synthesis, radiosynthesis, and biological evaluation of carbon-11 labeled 2beta-carbomethoxy-3beta-(3'-((Z)-2-haloethenyl)phenyl)nortropanes: candidate radioligands for in vivo imaging of the serotonin transporter with positron emission tomography” (J Med Chem, 2006).

Assays:
[1] = system: Cynomolgus monkey; experiment: Uptake in anesthetized cynomolgus monkey medulla after 4.5 mins; assay type: ADME, organism-based, Medulla of organ; details: in vivo, 0.075 h
In short: (§1)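 Baseline microPET scan (P4 scanner) of anesthetized cynomolgus monkeys after injection of the carbon-11 labelled nortropane tracer. Two baseline studies were run per tracer. Radioactivity was followed over time in regional brain time-activity curves.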

[2] = system: Cynomolgus monkey; experiment: Uptake in anesthetized cynomolgus monkey putamen after 115.0 mins; assay type: ADME, organism-based; details: in vivo
In short: (§2)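 Baseline microPET (Concorde P4) scan in anesthetized cynomolgus monkeys after injection of the carbon-11 labeled tracer, with no chase drug. Regional brain time-activity curves were followed over the scan. Tracer radiochemical purity and specific activity were determined by analytical HPLC at the time of injection.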

[3] = system: Cynomolgus monkey; experiment: Uptake in anesthetized cynomolgus monkey thalamus after 3.5 mins; assay type: ADME, organism-based; details: in vivo; in short: as §2
[4] = system: Cynomolgus monkey; experiment: Uptake in anesthetized cynomolgus monkey putamen after 12.5 mins; assay type: ADME, organism-based; details: in vivo; in short: as §2
[5] = system: Cynomolgus monkey; experiment: Uptake in anesthetized cynomolgus monkey caudate after 2.5 mins; assay type: ADME, organism-based, Caudate nucleus; details: in vivo
In short: (§3)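 Baseline microPET (Concorde P4) regional brain time-activity curves in anesthetized cynomolgus monkey following injection of the [11C]-labelled tracer, with radioactivity followed over the scan.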

[6] = system: Cynomolgus monkey; experiment: Uptake in anesthetized cynomolgus monkey frontal after 3.5 mins; assay type: ADME, organism-based, Frontal cortex; details: in vivo; in short: as §1
[7] = system: Cynomolgus monkey; experiment: Uptake in anesthetized cynomolgus monkey cerebellum after 45.0 mins; assay type: ADME, organism-based; details: in vivo, 0.75 h; in short: as §3
[8] = system: Cynomolgus monkey; experiment: Uptake in anesthetized cynomolgus monkey midbrain after 105.0 mins; assay type: ADME, organism-based; details: in vivo, 1.75 h; in short: as §1
[9] = system: Cynomolgus monkey; experiment: Uptake in anesthetized cynomolgus monkey cerebellum after 115.0 mins; assay type: ADME, organism-based; details: in vivo; in short: as §3
[10] = system: Cynomolgus monkey; experiment: Uptake in anesthetized cynomolgus monkey pons after 27.5 mins; assay type: ADME, organism-based; details: in vivo; in short: as §2
[11] = system: Cynomolgus monkey; experiment: Uptake in anesthetized cynomolgus monkey putamen after 85.0 mins; assay type: ADME, organism-based; details: in vivo; in short: as §2
[12] = system: Cynomolgus monkey; experiment: Uptake in anesthetized cynomolgus monkey putamen after 6.5 mins; assay type: ADME, organism-based; details: in vivo; in short: as §2
[13] = system: Cynomolgus monkey; experiment: Uptake in anesthetized cynomolgus monkey frontal after 15.5 mins; assay type: ADME, organism-based, Frontal cortex; details: in vivo; in short: as §1
[14] = system: Cynomolgus monkey; experiment: Ratio of uptake in frontal to cerebellum of anesthetized cynomolgus monkey after 65 mins; assay type: ADME, organism-based; details: in vivo
In short: (§4)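 Baseline microPET (Concorde P4) in anesthetized cynomolgus monkey after injection of the [11C]-labelled tracer. Regional time-activity curves were taken, and each region's uptake was divided by cerebellum uptake (low-SERT reference) at 65, 85 and 105 min postinjection.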

[15] = system: Cynomolgus monkey; experiment: Uptake in anesthetized cynomolgus monkey putamen after 9.5 mins; assay type: ADME, organism-based; details: in vivo; in short: as §2
[16] = system: Cynomolgus monkey; experiment: Uptake in anesthetized cynomolgus monkey medulla after 35.0 mins; assay type: ADME, organism-based, Medulla of organ; details: in vivo; in short: as §1
[17] = system: Cynomolgus monkey; experiment: Uptake in anesthetized cynomolgus monkey medulla after 75.0 mins; assay type: ADME, organism-based, Medulla of organ; details: in vivo, 1.25 h; in short: as §1
[18] = system: Cynomolgus monkey; experiment: Uptake in anesthetized cynomolgus monkey frontal after 45.0 mins; assay type: ADME, organism-based, Frontal cortex; details: in vivo, 0.75 h; in short: as §1
[19] = system: Cynomolgus monkey; experiment: Uptake in anesthetized cynomolgus monkey caudate after 75.0 mins; assay type: ADME, organism-based, Caudate nucleus; details: in vivo, 1.25 h; in short: as §3
[20] = system: Cynomolgus monkey; experiment: Uptake in anesthetized cynomolgus monkey medulla after 115.0 mins; assay type: ADME, organism-based, Medulla of organ; details: in vivo; in short: as §1
[21] = system: Cynomolgus monkey; experiment: Uptake in anesthetized cynomolgus monkey caudate after 0.5 mins; assay type: ADME, organism-based, Caudate nucleus; details: in vivo; in short: as §3
[22] = system: Cynomolgus monkey; experiment: Uptake in anesthetized cynomolgus monkey putamen after 3.5 mins; assay type: ADME, organism-based; details: in vivo; in short: as §2
[23] = system: Cynomolgus monkey; experiment: Uptake in anesthetized cynomolgus monkey thalamus after 65.0 mins; assay type: ADME, organism-based; details: in vivo; in short: as §2
[24] = system: Cynomolgus monkey; experiment: Ratio of uptake in midbrain to cerebellum of anesthetized cynomolgus monkey after 85 mins; assay type: ADME, organism-based; details: in vivo; in short: as §4
[25] = system: Cynomolgus monkey; experiment: Ratio of uptake in medulla to cerebellum of anesthetized cynomolgus monkey after 65 mins; assay type: ADME, organism-based; details: in vivo; in short: as §4
[26] = system: Cynomolgus monkey; experiment: Uptake in anesthetized cynomolgus monkey medulla after 65.0 mins; assay type: ADME, organism-based, Medulla of organ; details: in vivo; in short: as §1
[27] = system: Cynomolgus monkey; experiment: Uptake in anesthetized cynomolgus monkey thalamus after 85.0 mins; assay type: ADME, organism-based; details: in vivo; in short: as §2
[28] = system: Cynomolgus monkey; experiment: Uptake in anesthetized cynomolgus monkey medulla after 1.5 mins; assay type: ADME, organism-based, Medulla of organ; details: in vivo, 0.025 h; in short: as §1
[29] = system: Cynomolgus monkey; experiment: Uptake in anesthetized cynomolgus monkey medulla after 15.5 mins; assay type: ADME, organism-based, Medulla of organ; details: in vivo; in short: as §1
[30] = system: Cynomolgus monkey; experiment: Ratio of uptake in caudate to cerebellum of anesthetized cynomolgus monkey after 65 mins; assay type: ADME, organism-based; details: in vivo; in short: as §4
[31] = system: Cynomolgus monkey; experiment: Uptake in anesthetized cynomolgus monkey midbrain after 55.0 mins; assay type: ADME, organism-based; details: in vivo; in short: as §1
[32] = system: Cynomolgus monkey; experiment: Uptake in anesthetized cynomolgus monkey putamen after 45.0 mins; assay type: ADME, organism-based; details: in vivo, 0.75 h; in short: as §2
[33] = system: Cynomolgus monkey; experiment: Ratio of uptake in thalamus to cerebellum of anesthetized cynomolgus monkey after 105 mins; assay type: ADME, organism-based; details: in vivo, 1.75 h; in short: as §4
[34] = system: Cynomolgus monkey; experiment: Uptake in anesthetized cynomolgus monkey medulla after 105.0 mins; assay type: ADME, organism-based, Medulla of organ; details: in vivo, 1.75 h; in short: as §1
[35] = system: Cynomolgus monkey; experiment: Ratio of uptake in caudate to cerebellum of anesthetized cynomolgus monkey after 85 mins; assay type: ADME, organism-based; details: in vivo; in short: as §4

[11CH3]OC(=O)[C@@H]1C2CCC(C[C@@H]1c1cccc(/C=C/I)c1)N2 (stereo not given in full)
Drug uptake [1]: 3.9
Drug uptake [2]: 6.28
Drug uptake [3]: 2.1
Drug uptake [4]: 5.9
Drug uptake [5]: 0.89
Drug uptake [6]: 1.21
Drug uptake [7]: 5.11
Drug uptake [8]: 7.34
Drug uptake [9]: 3.05
Drug uptake [10]: 5.94
Drug uptake [11]: 6.58
Drug uptake [12]: 4.68
Drug uptake [13]: 3.69
Ratio [14]: 1
Drug uptake [15]: 5.39
Drug uptake [16]: 7.36
Drug uptake [17]: 6.9
Drug uptake [18]: 4.13
Drug uptake [19]: 5.71
Drug uptake [20]: 6.11
Drug uptake [21]: 0.01
Drug uptake [22]: 2.12
Drug uptake [23]: 6.9
Ratio [24]: 2
Ratio [25]: 1.6
Drug uptake [26]: 6.94
Drug uptake [27]: 6.65
Drug uptake [28]: 0.39
Drug uptake [29]: 6.72
Ratio [30]: 1.3
Drug uptake [31]: 7.57
Drug uptake [32]: 7.16
Ratio [33]: 2.1
Drug uptake [34]: 6.25
Ratio [35]: 1.5
